Experimental data from publication PMC11170630 (ACS Omega, 2024).

Columns and labels:
normal colonocyte = assay: MTT cytotoxicity on normal colonic epithelial cells; format: cell-based, rat; conditions: concentration at 100% cell viability (safe dose), 72 h, mean ± SEM
Summary of the method: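 Normal colonic epithelial cells were isolated by the Follmann & Birkner method, with modifications. Cytotoxicity of test compounds on these colonocytes was measured by MTT assay to define safe concentrations. Data are mean ± SEM of three measurements. Differences were tested by one-way ANOVA with Tukey's test, with significance at p < 0.05.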

HCT-116 cells = assay: MTT anticancer assay on colorectal cancer cell line HCT-116; format: cell-based, human; conditions: for SI (selectivity index): HCT-116 cells over normal colonocytes; for IC50: Homo sapiens, HCT-116, 72 h, read-out: IC50 HCT-116, MTT, 72 h, mean ± SEM
Summary of the method: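 MTT viability assay on human colorectal carcinoma HCT-116 cells exposed to test compounds. Data are mean ± SEM of three measurements. Differences between treatments were tested by one-way ANOVA with Tukey's test, with significance at p < 0.05.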

HCT-116 cell line = conditions: read-out: IC50 cytotoxicity HCT-116 cell line; cited from earlier work

SMILES | IC50 (HCT-116 cells) [µM] | EC100 normal colonocyte (normal colonocyte) [µM] | SI (selectivity index) (HCT-116 cells) | fold lower anticancer activity than compound 20 (HCT-116 cells; HCT-116 IC50, compared to 20) [fold] | IC50 (HCT-116 cell line) [µM]
O=c1c(Cc2ccccc2)nc2ccccc2n1Cc1cn(-c2ccc(I)cc2)nn1 [Compound 15] | 0.135 ± 0.009 | 0.103 ± 0.008 | 3.244 | – | –
O=C(O)CNC(=O)c1ccc(-n2cc(Cn3c(=O)c(Cc4ccccc4)nc4ccccc43)nn2)cc1 [Compound 17] | 0.114 ± 0.001 | 0.169 ± 0.036 | 3.263 | – | –
CC(=O)NS(=O)(=O)c1ccc(-n2cc(Cn3c(=O)c(Cc4ccccc4)nc4ccccc43)nn2)cc1 [Compound 19] | 0.331 ± 0.004 | 0.150 ± 0.015 | 1.211 | 4.6 | –
CNC(=O)c1cc(Oc2ccc(NC(=O)Nc3ccc(Cl)c(C(F)(F)F)c3)cc2)ccn1 [sorafenib] | – | – | – | – | 9.4

Now from value to compound, other results behind:

IC50 (HCT-116 cells) [µM] | SMILES | EC100 normal colonocyte (normal colonocyte) [µM] | SI (selectivity index) (HCT-116 cells) | fold lower anticancer activity than compound 20 (HCT-116 cells; HCT-116 IC50, compared to 20) [fold] | IC50 (HCT-116 cell line) [µM]
0.222 | O=c1c(Cc2ccccc2)nc2ccccc2n1Cc1cn(-c2ccc(O)cc2)nn1 [Compound 16] | 0.556 ± 0.031 | 5.000 | – | –
0.218 | CC(=O)c1ccc(-n2cc(Cn3c(=O)c(Cc4ccccc4)nc4ccccc43)nn2)cc1 [Compound 18] | 0.212 ± 0.010 | 10.633 | – | –
0.761 ± 0.05 | COc1cccc2c1C(=O)c1c(O)c3c(c(O)c1C2=O)C[C@@](O)(C(=O)CO)C[C@@H]3O[C@H]1C[C@H](N)[C@H](O)[C@H](C)O1 [DOX, doxorubicin, reference compound] | 0.074 ± 0.008 | 0.357 | – | 9.63
